Laboratory results as given in ChEMBL document CHEMBL2086368, “Sulfonilamidothiopyrimidone and thiopyrimidone derivatives as selective COX-2 inhibitors: synthesis, biological evaluation, and docking studies” (Eur J Med Chem, 2012).
Calls of active or inactive are those of the source. The calls are words filed in the database; no cut-off is given here.

Legend:
[1] = target: T1, Prostaglandin G/H synthase 2 (Homo sapiens) (UniProt P35354); experiment: Increase of COX2-mediated PGE2 production in PMA-Ion-stimulated human PBL at 10 uM after 24 hrs by ELISA
T1 sequence (whole entry): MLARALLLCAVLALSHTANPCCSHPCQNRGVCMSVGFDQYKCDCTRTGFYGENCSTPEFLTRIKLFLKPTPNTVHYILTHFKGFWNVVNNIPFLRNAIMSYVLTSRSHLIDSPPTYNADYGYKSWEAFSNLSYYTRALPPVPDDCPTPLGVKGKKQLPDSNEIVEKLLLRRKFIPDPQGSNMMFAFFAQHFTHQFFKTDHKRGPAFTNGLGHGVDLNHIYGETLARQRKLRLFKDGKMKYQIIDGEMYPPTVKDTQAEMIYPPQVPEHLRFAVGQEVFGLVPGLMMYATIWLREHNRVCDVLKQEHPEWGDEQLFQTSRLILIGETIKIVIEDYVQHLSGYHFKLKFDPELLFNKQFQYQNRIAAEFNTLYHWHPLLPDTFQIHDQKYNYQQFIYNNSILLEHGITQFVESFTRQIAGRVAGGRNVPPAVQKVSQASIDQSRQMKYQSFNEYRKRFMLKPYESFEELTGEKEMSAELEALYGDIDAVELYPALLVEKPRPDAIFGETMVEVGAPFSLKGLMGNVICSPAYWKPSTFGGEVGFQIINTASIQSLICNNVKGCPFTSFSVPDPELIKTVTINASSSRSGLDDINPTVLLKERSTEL

PBL [2] = experiment: Cytotoxicity against IL2-stimulated human PBL assessed as cell death at 10 uM after 24 hrs by MTT assay; assay type: cell-based
How it was run: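 IL-2-treated human PBLs given 1, 10 or 50 (micromolar) test agent for 24 h. Viability read by MTT (0.15 mg/ml, 4 h, 37 °C) reduction to formazan, absorbance at 570 nm with 655 nm reference. DMSO served as cell-death control.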

[3] = target: T1, Prostaglandin G/H synthase 2 (Homo sapiens); experiment: Inhibition of COX2-mediated PGE2 production in PMA-Ion-stimulated human PBL at 10 uM after 24 hrs by ELISA
PBL [4] = experiment: Inhibition of COX2 expression in PMA-Ion-stimulated human PBL at 10 uM after 20 hrs by Western blot analysis; assay type: functional, cell-based
How it was run: (§1)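 PBLs treated with PMA 15 ng/ml plus ionomycin, alone or with inhibitor, for 20 h at 37 °C; NS398 as inhibition control. Lysates quantified by BCA, resolved on 10% SDS-PAGE, semidry-blotted to PVDF, probed with rabbit anti-human COX-2 (1:500) and anti-α-tubulin loading control, ECL detection.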

PBL [5] = experiment: Antiproliferative activity against human PBL assessed as incorporation of BrdU at 10 uM after 2 to 24 hrs; assay type: cell-based
How it was run: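 Human PBLs in RPMI 1640 with 10% heat-inactivated FCS, 1% penicillin/streptomycin, 2 mM L-glutamine, stimulated with PHA and 60 U/ml IL-2; exposed to test agent for 24 h at 37 °C, 5% CO2. DNA synthesis read by immunochemical detection of incorporated BrdU after partial DNA denaturation.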

[6] = target: Prostaglandin G/H synthase 2 (Ovis aries) (UniProt P79208); conditions: at 5 nM
[7] = target: T1, Prostaglandin G/H synthase 2 (Homo sapiens); experiment: Increase of COX2-mediated PGE2 production in PMA-Ion-stimulated human PBL at 10 uM after 24 hrs by ELISA relative to control
PBL [8] = experiment: Inhibition of COX2 expression in PMA-Ion-stimulated human PBL at 5 uM after 20 hrs by Western blot analysis; assay type: functional, cell-based; how it was run: as §1

Prostaglandin G/H synthase 2 (Ovis aries), sequence (P79208 whole entry, looked up): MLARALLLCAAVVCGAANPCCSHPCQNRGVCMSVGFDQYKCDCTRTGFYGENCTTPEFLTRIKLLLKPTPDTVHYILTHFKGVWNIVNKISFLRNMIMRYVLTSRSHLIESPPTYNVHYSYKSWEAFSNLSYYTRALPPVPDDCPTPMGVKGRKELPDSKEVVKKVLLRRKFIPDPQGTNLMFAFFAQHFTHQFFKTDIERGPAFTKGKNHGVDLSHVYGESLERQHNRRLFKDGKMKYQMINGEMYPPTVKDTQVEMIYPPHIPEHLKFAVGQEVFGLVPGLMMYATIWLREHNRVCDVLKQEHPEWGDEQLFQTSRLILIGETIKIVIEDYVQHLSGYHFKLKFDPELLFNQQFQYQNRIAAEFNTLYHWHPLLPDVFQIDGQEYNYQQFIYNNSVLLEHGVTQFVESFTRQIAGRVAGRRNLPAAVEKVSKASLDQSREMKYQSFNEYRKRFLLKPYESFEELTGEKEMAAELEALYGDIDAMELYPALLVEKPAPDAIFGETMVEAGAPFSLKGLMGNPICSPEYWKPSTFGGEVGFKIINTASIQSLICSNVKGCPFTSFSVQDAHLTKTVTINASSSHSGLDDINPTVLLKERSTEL

SMILES	inhibition [3]	Activity (PBL [2])	also measured
Cc1sc2nc(SC3CCCCC3)n(NS(C)(=O)=O)c(=O)c2c1C		Non-toxic	Activity [1]: Active
Nn1c(SC(C(=O)O)c2ccccc2)nc2c([nH]c3ccccc32)c1=O (configuration not stated)		Non-toxic	
CS(=O)(=O)Nn1c(SC2CCCCC2)nc2sc(-c3ccccc3)cc2c1=O		Non-toxic	fold change (FC) [7]: 2.9
CS(=O)(=O)Nn1c(Sc2ccccc2C(=O)O)nc2ccsc2c1=O		Non-toxic	Activity [1]: Active
CS(=O)(=O)Nn1c(Sc2ccc([N+](=O)[O-])cc2)nc2sc(-c3ccccc3)cc2c1=O	20%	Non-toxic	inhibition (PBL [4]): Active; Activity (PBL [5]): Non-toxic; inhibition [6]: 50%
O=C1Nn2c(nc3c(sc4ccccc43)c2=O)SC1c1ccccc1 (configuration not stated)		Non-toxic	Activity [1]: Active
CCc1nn2c(=O)c3cc(-c4ccccc4)sc3nc2s1		Non-toxic	
CS(=O)(=O)Nn1c(Sc2ccc([N+](=O)[O-])cc2[N+](=O)[O-])nc2sc3c(c2c1=O)CCCC3		Non-toxic	
CC(Sc1nc2c(sc3ccccc32)c(=O)n1N)C(=O)O (configuration not stated)		Non-toxic	
CS(=O)(=O)Nc1ccc([N+](=O)[O-])cc1OC1CCCCC1			inhibition (PBL [8]): Active

Continued, in another order:

inhibition [3]	SMILES	Activity (PBL [2])	also measured
inactive	COc1ccc(C2=Nn3c(nc4sc(-c5ccccc5)cc4c3=O)SC2)cc1	Non-toxic	
20%	CS(=O)(=O)Nn1c(Sc2ccccc2[N+](=O)[O-])nc2sc(-c3ccccc3)cc2c1=O	Non-toxic	inhibition (PBL [4]): Active; Activity (PBL [5]): Non-toxic; inhibition [6]: 50%
inactive	O=c1c2sc3ccccc3c2nc2n1N=C(c1ccccc1)CS2	Non-toxic	
20%	CS(=O)(=O)Nn1c(Sc2ccccc2C(=O)O)nc2sc(-c3ccccc3)cc2c1=O	Non-toxic	inhibition (PBL [4]): Active; Activity (PBL [5]): Non-toxic; inhibition [6]: 50%
> 50%	CS(=O)(=O)Nn1c(Sc2ccc(F)cc2F)nc2sc(-c3ccccc3)cc2c1=O	Non-toxic	inhibition (PBL [4]): Active; Activity (PBL [5]): Non-toxic; inhibition [6]: 50%
